# ChEMBL document CHEMBL1126115, “Synthesis of a homologous series of ketomethylene arginyl pseudodipeptides and application to low molecular weight hirudin-like thrombin inhibitors” (J Med Chem, 1992)
# Starred links: 1 amine or outer side, 2 acyl side, 3 side chain; linkers in the order of their positions; H or OH if unused. Non-standard residues stand in square brackets, D forms with d. Residues, ends and D or L forms follow the SMILES beside them. X1 = NC(N)=NCCCC(N[*:1])C(=O)CCCCC(=O)[*:2]; X2 = O=C(C/C=C/CN[*:1])[*:2]
# Test system: Rattus norvegicus
# Assay: Antithrombotic effect compared to recombinant hirudin in the rat rretiovenous shunt model after intravenous administration
# Assay type: functional
# Outline: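 Urethane-anaesthetised rats on a temperature-controlled heating plate; right carotid artery and left jugular vein catheterised and joined by a 2-cm glass capillary (1 mm internal diameter) as thrombogenic surface. Compound or saline given intravenously 5 min before the shunt was opened. Patency followed by capillary temperature rise (thermocouple). ED15 is the dose giving a 15-min prolongation of shunt patency.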
row,SMILES,ED15 [mg/kg]
1,CC[C@H](C)[C@H](NC(=O)[C@@H]1CCCN1C(=O)[C@H](CCC(=O)O)NC(=O)[C@H](Cc1ccccc1)NC(=O)[C@H](CC(=O)O)NC(=O)C/C=C/CNC(=O)C/C=C/CNC(=O)CCCCC(=O)[C@H](CCCN=C(N)N)NC(=O)[C@@H]1CCCN1C(=O)[C@@H](Cc1ccccc1)NC(C)=O)C(=O)N1CCC[C@H]1C(=O)N[C@@H](CC(C)C)C(=O)O,6.27

# Biological target: Prothrombin (Homo sapiens, UniProt P00734)
# Assay: Compound was evaluated for their ability to inhibit the alpha-thrombin-mediated hydrolysis of the fluorescent substrate Tos-Gly-Pro-Arg-Amc
# Outline: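 Human α-thrombin (30 pM) added to start the reaction, 25 °C, 0.1 M Tris-HCl pH 7.8 with 0.1 M NaCl and 0.1% PEG 6000. […] Initial rates of Amc fluorescence read at ex 383/em 455 nm, calibrated against free 7-amino-4-methylcoumarin. Ki obtained by nonlinear fit to a competitive inhibition equation.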
row,Ki [nM],SMILES
1,300,CC[C@H](C)[C@H](NC(=O)[C@@H]1CCCN1C(=O)[C@H](CCC(=O)O)NC(=O)[C@H](Cc1ccccc1)NC(=O)[C@H](CC(=O)O)NC(=O)C/C=C/CNC(=O)CCCCC(=O)[C@H](CCCN=C(N)N)NC(=O)[C@@H]1CCCN1C(=O)[C@H](Cc1ccccc1)NC(C)=O)C(=O)N1CCC[C@H]1C(=O)N[C@@H](CC(C)C)C(=O)O (HELM PEPTIDE1{[ac].F.P.[NC(N)=NCCC[C@H](N[*:1])C(=O)CCCCC(=O)[*:2]].[O=C(C/C=C/CN[*:1])[*:2]].D.F.E.P.I.P.L}$$$$V2.0)
2,3.5,CC[C@H](C)[C@H](NC(=O)[C@@H]1CCCN1C(=O)[C@H](CCC(=O)O)NC(=O)[C@H](Cc1ccccc1)NC(=O)[C@H](CC(=O)O)NC(=O)C/C=C/CNC(=O)C/C=C/CNC(=O)CCCCC(=O)C(CCCN=C(N)N)NC(=O)[C@@H]1CCCN1C(=O)[C@H](Cc1ccccc1)NC(C)=O)C(=O)N1CCC[C@H]1C(=O)N[C@@H](CC(C)C)C(=O)O (stereo partly drawn)
3,0.14,CC[C@H](C)[C@H](NC(=O)[C@H](CCC(=O)O)NC(=O)[C@H](CCC(=O)O)NC(=O)[C@H](Cc1ccccc1)NC(=O)[C@H](CC(=O)O)NC(=O)CNC(=O)[C@H](CC(=O)O)NC(=O)[C@H](CC(N)=O)NC(=O)[C@H](Cc1c[nH]cn1)NC(=O)[C@H](CO)NC(=O)[C@H](CCC(N)=O)NC(=O)CCCCC(=O)[C@H](CCCN=C(N)N)NC(=O)[C@@H]1CCCN1C(=O)[C@H](Cc1ccccc1)NC(C)=O)C(=O)N1CCC[C@H]1C(=O)N[C@@H](CCC(=O)O)C(=O)N[C@@H](CCC(=O)O)C(=O)N[C@@H](Cc1ccc(O)cc1)C(=O)N[C@@H](CC(C)C)C(=O)N[C@@H](CCC(N)=O)C(=O)O
4,3.8,CC[C@H](C)[C@H](NC(=O)[C@H](CCC(=O)O)NC(=O)[C@H](CCC(=O)O)NC(=O)[C@H](Cc1ccccc1)NC(=O)[C@H](CC(=O)O)NC(=O)CNC(=O)[C@H](CC(=O)O)NC(=O)[C@H](CC(N)=O)NC(=O)[C@H](Cc1c[nH]cn1)NC(=O)[C@H](CO)NC(=O)[C@H](CCC(N)=O)NC(=O)CC(=O)[C@H](CCCN=C(N)N)NC(=O)[C@@H]1CCCN1C(=O)[C@H](Cc1ccccc1)NC(C)=O)C(=O)N1CCC[C@H]1C(=O)N[C@@H](CCC(=O)O)C(=O)N[C@@H](CCC(=O)O)C(=O)N[C@@H](Cc1ccc(O)cc1)C(=O)N[C@@H](CC(C)C)C(=O)N[C@@H](CCC(N)=O)C(=O)O
5,2.8,CC[C@H](C)[C@H](NC(=O)[C@@H]1CCCN1C(=O)[C@H](CCC(=O)O)NC(=O)C(Cc1ccccc1)NC(=O)[C@H](CC(=O)O)NC(=O)CNC(=O)[C@H](CC(=O)O)NC(=O)[C@H](CC(N)=O)NC(=O)[C@H](Cc1cnc[nH]1)NC(=O)[C@H](CO)NC(=O)[C@H](CCC(N)=O)NC(=O)[C@@H]1CCCN1C(=O)[C@H](CCCNC(=N)N)N(C)C(=O)[C@@H]1CCCN1C(=O)C(Cc1ccccc1)NC(C)=O)C(=O)N1CCC[C@H]1C(=O)N[C@@H](CC(C)C)C(=O)O (stereo in doubt)
6,3.2,CC[C@H](C)[C@H](NC(=O)[C@@H]1CCCN1C(=O)[C@H](CCC(=O)O)NC(=O)[C@H](Cc1ccccc1)NC(=O)[C@H](CC(=O)O)NC(=O)C/C=C/CNC(=O)C/C=C/CNC(=O)C/C=C/CNC(=O)CCCCC(=O)C(CCCN=C(N)N)NC(=O)[C@@H]1CCCN1C(=O)[C@H](Cc1ccccc1)NC(C)=O)C(=O)N1CCC[C@H]1C(=O)N[C@@H](CC(C)C)C(=O)O (stereo partly drawn) (Ac-FP[X1][X2][X2][X2]DFEPIPL-OH)
7,0.56,CC[C@H](C)[C@H](NC(=O)[C@H](CCC(=O)O)NC(=O)[C@H](CCC(=O)O)NC(=O)[C@H](Cc1ccccc1)NC(=O)[C@H](CC(=O)O)NC(=O)CNC(=O)[C@H](CC(=O)O)NC(=O)[C@H](CC(N)=O)NC(=O)[C@H](Cc1c[nH]cn1)NC(=O)[C@H](CO)NC(=O)[C@H](CCC(N)=O)NC(=O)CCCC(=O)[C@H](CCCN=C(N)N)NC(=O)[C@@H]1CCCN1C(=O)[C@H](Cc1ccccc1)NC(C)=O)C(=O)N1CCC[C@H]1C(=O)N[C@@H](CCC(=O)O)C(=O)N[C@@H](CCC(=O)O)C(=O)N[C@@H](Cc1ccc(O)cc1)C(=O)N[C@@H](CC(C)C)C(=O)N[C@@H](CCC(N)=O)C(=O)O
